Assay results published in ChEMBL document CHEMBL1123779, “Modifications of primaquine as antimalarials. 4. 5-Alkoxy derivatives of primaquine” (J Med Chem, 1987).

Columns and labels:
Mus musculus [1] = test: Suppressive blood schizonticidal antimalarial activity evaluated in the trophozoite-induced Plasmodium berghei infection in mice (Mus musculus) at a dose 320 mg/kg given as no. of toxic deaths; type: functional
In short: (§1)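 Rane Laboratory mouse test with blood-induced P. berghei infection, five mice per group. Toxic deaths are deaths occurring before the 6th day postinfection.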

Plasmodium berghei [2] = test: Suppressive blood schizonticidal antimalarial activity evaluated in the trophozoite-induced Plasmodium berghei infection in mice (Mus musculus) at a dose 640 mg/kg given as number of toxic deaths; type: toxicity, organism-based; parameters: dose 640 mg/kg; details: in vivo; in short: as §1
Plasmodium berghei [3] = test: Blood schizonticidal antimalarial activity in the trophozoite-induced Plasmodium berghei infection in mice (Mus musculus) at 20 mg/kg; type: functional; parameters: unit not given beside the values
In short: (§2)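 Run at the Rane Laboratory in mice infected with blood-induced P. berghei, five animals per group. Activity is the increase in mean survival time over untreated infected controls. A compound counts as active when treated-group MST is more than twice the control MST. Cures are mice surviving at 60 days postinfection.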

Mus musculus [4] = test: Suppressive blood schizonticidal antimalarial activity evaluated in the trophozoite-induced Plasmodium berghei infection in mice (Mus musculus) at a dose 160 mg/kg; type: functional; in short: as §2
Mus musculus [5] = test: Suppressive blood schizonticidal antimalarial activity evaluated in the trophozoite-induced Plasmodium berghei infection in mice (Mus musculus) at a dose 40 mg/kg; type: functional; parameters: unit not given beside the values; in short: as §2
Mus musculus [6] = test: Suppressive blood schizonticidal antimalarial activity evaluated in the trophozoite-induced Plasmodium berghei infection in mice (Mus musculus) at a dose 80 mg/kg; type: functional; parameters: unit not given beside the values; in short: as §2
Plasmodium cynomolgi [7] = test: Cures in Plasmodium cynomolgi infected Rhesus monkeys (Macaca mulatta) on 0.316 mg/kg/day after 7 days; cured 0 of 2; type: functional
Plasmodium cynomolgi [8] = test: Cures in Plasmodium cynomolgi infected Rhesus monkeys (Macaca mulatta) on 1 mg/kg/day after 7 days; cured 3 of 3; type: functional
Plasmodium cynomolgi [9] = test: Cures in Plasmodium cynomolgi infected Rhesus monkeys (Macaca mulatta) on 10.0 mg/kg/day after 7 days; cured 1 of 1; type: functional
Mus musculus [10] = test: Suppressive blood schizonticidal antimalarial activity evaluated in the trophozoite-induced Plasmodium berghei infection in mice (Mus musculus) at a dose 160 mg/kg given as no. of cures; type: functional
In short: (§3)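 Run at the Rane Laboratory with blood-induced P. berghei infections in mice, five animals per group. A cure is a mouse surviving to 60 days postinfection. Deaths before day 6 are recorded separately as toxic deaths. Activity is scored from the increase in mean survival time over untreated controls, and counts as active when treated MST is more than twice control MST.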

Mus musculus [11] = test: Suppressive blood schizonticidal antimalarial activity evaluated in the trophozoite-induced Plasmodium berghei infection in mice (Mus musculus) at a dose 80 mg/kg given as no. of cures; type: functional; in short: as §3
Mus musculus [12] = test: Suppressive blood schizonticidal antimalarial activity evaluated in the trophozoite-induced Plasmodium berghei infection in mice (Mus musculus) at a dose 320 mg/kg; type: functional; in short: as §2
Plasmodium cynomolgi [13] = test: Cures in Plasmodium cynomolgi infected Rhesus monkeys (Macaca mulatta) on 1 mg/kg/day after 7 days; cured 0 of 1; type: functional
Mus musculus [14] = test: Suppressive blood schizonticidal antimalarial activity evaluated in the trophozoite-induced Plasmodium berghei infection in mice (Mus musculus) at a dose 640 mg/kg given as no. of cures; type: functional; in short: as §3
Plasmodium cynomolgi [15] = test: Cures in Plasmodium cynomolgi infected Rhesus monkeys (Macaca mulatta) on 0.1 mg/kg/day after 7 days; cured 0 of 1; type: functional
Plasmodium berghei [16] = test: Blood schizonticidal activity in trophozoite-induced Plasmodium berghei infected mice (Mus musculus) at 40 mg/kg; numbers cured; type: functional; in short: as §3
Mus musculus [17] = test: Suppressive blood schizonticidal antimalarial activity evaluated in the trophozoite-induced Plasmodium berghei infection in mice (Mus musculus) at a dose 160 mg/kg given as no. of toxic deaths; type: functional; in short: as §1
Plasmodium cynomolgi [18] = test: Cures in Plasmodium cynomolgi infected Rhesus monkeys (Macaca mulatta) on 1 mg/kg/day after 7 days; cured 1 of 1; type: functional
Plasmodium cynomolgi [19] = test: Cures in Plasmodium cynomolgi infected Rhesus monkeys (Macaca mulatta) on 0.316 mg/kg/day after 7 days; cured 0 of 1; type: functional
Plasmodium cynomolgi [20] = test: Cures in Plasmodium cynomolgi infected Rhesus monkeys (Macaca mulatta) on 0.316 mg/kg/day after 7 days; cures 2 of 2; type: functional
Plasmodium cynomolgi [21] = test: Cures in Plasmodium cynomolgi infected Rhesus monkeys (Macaca mulatta) on 10.0 mg/kg/day after 7 days; type: functional, organism-based
Plasmodium cynomolgi [22] = test: Cures in Plasmodium cynomolgi infected Rhesus monkeys (Macaca mulatta) on 0.1 mg/kg/day after 7 days; cured 1 of 3; type: functional
Mus musculus [23] = test: Suppressive blood schizonticidal antimalarial activity evaluated in the trophozoite-induced Plasmodium berghei infection in mice (Mus musculus) at a dose 10 mg/kg given as no. of cures; type: functional; in short: as §3
Mus musculus [24] = test: Suppressive blood schizonticidal antimalarial activity evaluated in the trophozoite-induced Plasmodium berghei infection in mice (Mus musculus) at a dose 20 mg/kg given as no. of cures; type: functional; in short: as §3
Mus musculus [25] = test: Suppressive blood schizonticidal antimalarial activity evaluated in the trophozoite-induced Plasmodium berghei infection in mice (Mus musculus) at a dose 80 mg/kg given as no. of toxic deaths; type: functional; in short: as §1
Mus musculus [26] = test: Suppressive blood schizonticidal antimalarial activity evaluated in the trophozoite-induced Plasmodium berghei infection in mice (Mus musculus) at a dose 2.5 mg/kg; type: functional; in short: as §2
Mus musculus [27] = test: Suppressive blood schizonticidal antimalarial activity evaluated in the trophozoite-induced Plasmodium berghei infection in mice (Mus musculus) at a dose 5 mg/kg; type: functional; parameters: unit not given beside the values; in short: as §2
Plasmodium cynomolgi [28] = test: Cures in Plasmodium cynomolgi infected Rhesus monkeys (Macaca mulatta) on 1 mg/kg/day after 7 days; cured 2 of 2; type: functional
Plasmodium cynomolgi [29] = test: Cures in Plasmodium cynomolgi infected Rhesus monkeys (Macaca mulatta) on 0.1 mg/kg/day after 7 days (x7); cured 0 of 2; type: functional
Mus musculus [30] = test: Suppressive blood schizonticidal antimalarial activity evaluated in the trophozoite-induced Plasmodium berghei infection in mice (Mus musculus) at a dose 5 mg/kg given as no. of cures; type: functional; in short: as §3
Mus musculus [31] = test: Suppressive blood schizonticidal antimalarial activity evaluated in the trophozoite-induced Plasmodium berghei infection in mice (Mus musculus) at a dose 40 mg/kg given as number of toxic deaths; type: ADME, organism-based; parameters: dose 40 mg/kg; details: in vivo; in short: as §1
Mus musculus [32] = test: Suppressive blood schizonticidal antimalarial activity evaluated in the trophozoite-induced Plasmodium berghei infection in mice (Mus musculus) at a dose 10 mg/kg; type: functional; in short: as §2

SMILES	Toxic deaths (Mus musculus [1])	Toxic deaths (Plasmodium berghei [2])	Delta MST (Plasmodium berghei [3])	Delta MST (Mus musculus [5])	Cures (Mus musculus [11])	Delta MST (Mus musculus [12])	Cures (Plasmodium berghei [16])	Toxic deaths (Mus musculus [17])	Cures/no. of animals (Plasmodium cynomolgi [18])	Cures/no. of animals (Plasmodium cynomolgi [19])	Cures/no. of animals (Plasmodium cynomolgi [20])	Cures (Mus musculus [23])	Cures (Mus musculus [24])	Delta MST (Mus musculus [26])	Cures/no. of animals (Plasmodium cynomolgi [29])	other results
COc1cc(NC(C)CCCN)c2nc(C)ccc2c1 (stereo not drawn)	1	5	3.1	5.5	–	–	–	–	–	–	–	–	–	–	–	Delta MST (Mus musculus [4]): 8.3; Delta MST (Mus musculus [6]): 7.3
CCCCCCOc1c(OC)cc(NC(C)CCCN)c2ncccc12 (stereo not drawn)	–	1	3.7	6.5	1	0.1	–	–	–	–	–	–	–	–	–	Cures/no. of animals (Plasmodium cynomolgi [7]): 0; Cures/no. of animals (Plasmodium cynomolgi [8]): 3; Cures/no. of animals (Plasmodium cynomolgi [9]): 1; Cures (Mus musculus [10]): 1
CCCCCCCCCCOc1c(OC)cc(NC(C)CCCN)c2ncccc12 (stereo not drawn)	–	–	0.1	0.1	–	9.3	–	–	–	–	–	–	–	–	–	Cures/no. of animals (Plasmodium cynomolgi [13]): 0; Cures/no. of animals (Plasmodium cynomolgi [9]): 1; Cures (Mus musculus [14]): 2; Delta MST (Mus musculus [4]): 5.7; Delta MST (Mus musculus [6]): 2.9
CCCC(CC)Oc1c(OC)cc(NC(C)CCCN)c2ncc(C)cc12 (stereo not drawn)	5	5	5.3	–	1	–	1	4	–	–	–	–	–	–	–	Cures/no. of animals (Plasmodium cynomolgi [13]): 0; Cures/no. of animals (Plasmodium cynomolgi [15]): 0
COc1cc(NC(C)CCCN)c2ncccc2c1OCC(F)(F)F (stereo not drawn)	–	–	–	–	–	–	–	–	1	0	–	–	–	–	–	–
CCCCOCCOc1c(OC)cc(NC(C)CCCN)c2nccc(C)c12 (stereo not drawn)	4	–	–	–	–	–	2	3	1	–	2	3	4	3.3	–	Cures/no. of animals (Plasmodium cynomolgi [21]): Toxic; Cures/no. of animals (Plasmodium cynomolgi [22]): 1; Toxic deaths (Mus musculus [25]): 4; Delta MST (Mus musculus [27]): 4.3
COCCCCCCOc1c(OC)cc(NC(C)CCCN)c2nccc(C)c12 (stereo not drawn)	–	5	–	–	–	–	2	5	–	0	–	3	2	6.9	0	Cures/no. of animals (Plasmodium cynomolgi [28]): 2; Cures (Mus musculus [30]): 1; Toxic deaths (Mus musculus [31]): 3
CCCOc1c(OC)cc(NC(C)CCCN)c2nccc(C)c12 (stereo not drawn)	–	5	–	–	–	–	–	5	1	–	2	1	3	6	0	Cures (Mus musculus [30]): 1; Toxic deaths (Mus musculus [31]): 3
CCCCOc1c(OC)cc(NC(C)CCCN)c2nccc(C)c12 (stereo not drawn)	5	5	–	–	–	–	3	5	1	–	2	–	5	–	0	Toxic deaths (Mus musculus [25]): 4; Delta MST (Mus musculus [32]): 11
CCCCCCCCOc1c(OC)cc(NC(C)CCCN)c2nccc(C)c12 (stereo not drawn)	–	2	–	–	5	0.4	5	–	1	0	–	5	5	7.8	–	Cures/no. of animals (Plasmodium cynomolgi [21]): Toxic; Cures (Mus musculus [10]): 2; Delta MST (Mus musculus [27]): 12
